# In ChEMBL document CHEMBL4390674, “Defining Structure-Functional Selectivity Relationships (SFSR) for a Class of Non-Catechol Dopamine D1 Receptor Agonists” (J Med Chem, 2019):
# Calls of active or inactive are those of the source. The rule behind the calls is not given here.
# Tests used:
# D(1A) dopamine receptor [1] = target: T1, D(1A) dopamine receptor (Homo sapiens, UniProt P21728); test: Agonist activity at recombinant human D1 receptor expressed in HEK29T cells assessed as induction of stimulatory G-protein-mediated cAMP accumulation measured after 15 mins by Glosensor-based FLIPR assay; type: functional, cell-based
# Outline: (§1)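 GloSensor-22F cAMP biosensor in HEK293T cells co-expressing human D1, seeded in DMEM + 1% dialyzed FBS; next day GloSensor reagent equilibrated ≥15 min at room temperature in HBSS/20 mM HEPES pH 7.4, then drug added in HBSS/HEPES/0.1% BSA/0.01% ascorbic acid. Luminescence read after 15 min; normalized to dopamine maximum (100%); sigmoidal fit; maximum tested 10⁻⁴ M; ≥3 experiments in triplicate.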
# D(1A) dopamine receptor [2] = target: T1, D(1A) dopamine receptor; test: Agonist activity at recombinant human D1 receptor expressed in HEK29T cells assessed as induction of stimulatory G-protein-mediated cAMP accumulation measured after 15 mins by Glosensor-based FLIPR assay relative to dopamine; type: functional, cell-based; outline: as §1
# D(1A) dopamine receptor [3] = target: T1, D(1A) dopamine receptor; test: (§2) Agonist activity at recombinant C-terminal RLuc8-fused human D1 receptor expressed in HEK29T cells co-expressing N-terminal Venus-tagged beta-arrestin2 assessed as increase in beta-arrestin2 recruitment measured after 15 mins in presence of coelenterazine H by BRET assay; type: cell-based; details: read-out: EC50
# D(1A) dopamine receptor [4] = target: T1, D(1A) dopamine receptor; test: Bias factor, transduction co-efficient for agonist activity at recombinant human D1 receptor expressed in HEK29T cells assessed as induction of stimulatory G-protein-mediated cAMP accumulation to agonist activity at recombinant C-terminal RLuc8-fused human D1 receptor expressed in HEK29T cells co-expressing N-terminal Venus-tagged beta-arrestin2 assessed as increase in beta-arrestin2 recruitment; type: functional, cell-based
# Outline: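 Dopamine as full-agonist reference; transduction coefficients log(τ/KA) for Gs-cAMP (GloSensor) and β-arrestin2 (BRET) computed relative to dopamine and averaged across experiments; bias factor derived by Kenakin method from the difference between Gs and β-arrestin2 coefficients.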
# D(1A) dopamine receptor [5] = target: T1, D(1A) dopamine receptor; test: as §2, with “recruitment at 10^-4M” for “recruitment”, “assay relative to dopamine” for “assay”; type: cell-based
# D(1A) dopamine receptor [6] = target: T1, D(1A) dopamine receptor; test: Agonist activity at recombinant C-terminal RLuc8-fused human D1 receptor expressed in HEK29T cells co-expressing N-terminal Venus-tagged beta-arrestin2 assessed as increase in beta-arrestin2 recruitment at 10^-4M measured after 15 mins in presence of coelenterazine H by BRET assay; type: cell-based
# D(1A) dopamine receptor [7] = target: T1, D(1A) dopamine receptor; test: Agonist activity at recombinant human D1 receptor expressed in HEK29T cells assessed as induction of stimulatory G-protein-mediated cAMP accumulation at 10'4M measured after 15 mins by Glosensor-based FLIPR assay; type: functional, cell-based; outline: as §1
# D(1A) dopamine receptor [8] = target: T1, D(1A) dopamine receptor; test: Agonist activity at recombinant human D1 receptor expressed in HEK29T cells assessed as induction of stimulatory G-protein-mediated cAMP accumulation at 10'4M measured after 15 mins by Glosensor-based FLIPR assay relative to dopamine; type: functional, cell-based; outline: as §1
# D(1A) dopamine receptor [9] = target: T1, D(1A) dopamine receptor; test: Agonist activity at recombinant C-terminal RLuc8-fused human D1 receptor expressed in HEK29T cells co-expressing N-terminal Venus-tagged beta-arrestin2 assessed as increase in beta-arrestin2 recruitment measured after 15 mins in presence of coelenterazine H by BRET assay relative to dopamine; type: cell-based
# [10] = Cmax in Swiss albino mouse plasma at 50 mg/kg, ip measured up to 4 hrs by LC-MC/MS analysis; type: ADME, organism-based; set-up: dose 50 mg/kg, route intraperitoneal
# Outline: (§3)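 Male Swiss Albino mice (nine), 50 mg/kg i.p. in 5% NMP/5% Solutol HS-15/90% saline; plasma and brain taken from three mice per time point at 0.5, 1.5 and 4 h; brain homogenized 2:1 in ice-cold PBS pH 7.4; LC-MS/MS quantitation (LLOQ 1.01 ng/mL plasma, 3.03 ng/g brain); noncompartmental analysis.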
# [11] = Toxicity in Swiss albino mouse at 50 mg/kg, ip measured up to 4 hrs; type: organism-based; details: in vivo
# [12] = Cmax in Swiss albino mouse brain at 50 mg/kg, ip measured up to 4 hrs by LC-MC/MS analysis; type: ADME, organism-based; set-up: dose 50 mg/kg, route intraperitoneal; outline: as §3
# [13] = Ratio of drug level in brain to plasma in Swiss albino mouse at 50 mg/kg, ip measured up to 4 hrs by LC-MC/MS analysis; type: ADME, organism-based; outline: as §3
# T1 sequence (P21728 whole entry): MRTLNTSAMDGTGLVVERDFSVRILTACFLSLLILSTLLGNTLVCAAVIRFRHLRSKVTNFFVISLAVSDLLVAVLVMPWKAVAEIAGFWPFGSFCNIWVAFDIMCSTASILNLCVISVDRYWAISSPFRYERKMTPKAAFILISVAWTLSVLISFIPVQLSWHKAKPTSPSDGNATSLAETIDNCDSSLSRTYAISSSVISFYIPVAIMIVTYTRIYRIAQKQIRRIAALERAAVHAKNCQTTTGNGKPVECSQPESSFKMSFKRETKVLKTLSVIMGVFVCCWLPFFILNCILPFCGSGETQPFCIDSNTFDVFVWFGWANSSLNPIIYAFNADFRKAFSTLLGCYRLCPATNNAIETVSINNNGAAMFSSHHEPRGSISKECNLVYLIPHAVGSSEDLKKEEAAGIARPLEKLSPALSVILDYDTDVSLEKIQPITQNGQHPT
Compound,EC50 (D(1A) dopamine receptor [1]) [nM],Emax (D(1A) dopamine receptor [2]) [%],EC50 (D(1A) dopamine receptor [3]) [nM],Emax (D(1A) dopamine receptor [5]),Activity (D(1A) dopamine receptor [6]),further results
Cc1cc(Oc2nccc3ccccc23)ccc1-c1c(C)ncc2nccn12,15,82,> 10000,,,
Oc1cc2c(cc1O)[C@H]1c3ccccc3CN[C@@H]1CC2 (racemic),,,,,,fold change (FC) (D(1A) dopamine receptor [4]): 7.5
CCN(c1ccc(-c2c(C)ncc3nccn23)c(C)c1)c1nccc2occc12,36,80,,inactive,inactive,
COC(=O)c1cccn2c(-c3ccc(Oc4nccc5occc45)cc3C)cnc12,1000,44,,inactive,inactive,
Cc1cc(Nc2nccc3occc23)ccc1-c1c(C)ncc2nccn12,16,98,> 10000,,,
FC(F)(F)c1cc(Oc2ccccn2)ccc1-c1cccc2nccn12,270,65,,inactive,inactive,
Cc1ncc2nccn2c1-c1cc(F)c(Oc2nccc3occc23)c(F)c1,140,66,,inactive,inactive,
Cc1ncc2nccn2c1-c1ccc(Oc2nccc3occc23)c(C(F)(F)F)c1,,,,inactive,inactive,Activity (D(1A) dopamine receptor [7]): inactive; Emax (D(1A) dopamine receptor [8]): inactive
FC(F)(F)c1cc(Oc2nccn3cccc23)ccc1-c1cccc2nccn12,7.8,78,,inactive,inactive,
Cc1cc(N(c2nccc3occc23)C(C)C)ccc1-c1c(C)ncc2nccn12,100,67,,inactive,inactive,
Cc1cc(Oc2cc(N3CCCCC3)ccn2)ccc1-c1c(C)ncc2nccn12,640,26,,inactive,inactive,
Cc1cc(N(C)c2nccc3occc23)ccc1-c1c(C)ncc2nccn12,88,79,,inactive,inactive,
Cc1cc(Oc2nccn3ccnc23)ccc1-c1c(C)ncc2nccn12,260,85,,inactive,inactive,
Cc1cc(Oc2nccc3occc23)ccc1-c1ccc(C#N)cn1,> 10000,,,inactive,inactive,
Cc1cc(Oc2nccc3occc23)ccc1-c1c(C)cnnc1C,1.2,61,,inactive,inactive,
Cc1cc(Oc2nccc3occc23)ccc1-c1cc(N)cnc1C,13,67,1100,,,fold change (FC) (D(1A) dopamine receptor [4]): 1.2; Emax (D(1A) dopamine receptor [9]): 64%
FC(F)(F)c1cc(Oc2nccc3ccccc23)ccc1-c1cccc2nccn12,67,61,,inactive,inactive,
Cc1cc(-c2cccc3nccn23)ccc1Oc1nccc2occc12,530,29,,inactive,inactive,
Cc1cc(Oc2cccc3occc23)ccc1-c1c(C)ncc2nccn12,79,69,,inactive,inactive,
Cc1cc(N(CC2CC2)c2nccc3occc23)ccc1-c1c(C)ncc2nccn12,320,78,,inactive,inactive,
FC(F)(F)c1cc(-c2cccc3nccn23)ccc1Oc1nccc2occc12,,,,inactive,inactive,Activity (D(1A) dopamine receptor [7]): inactive; Emax (D(1A) dopamine receptor [8]): inactive
Cc1cc(Oc2nccn3cccc23)ccc1-c1c(C)ncc2nccn12,,83,,,,fold change (FC) (D(1A) dopamine receptor [4]): 15; Emax (D(1A) dopamine receptor [9]): 59%
FC(F)(F)c1cc(Oc2nccc3occ(C4CC4)c23)ccc1-c1cccc2nccn12,770,83,,inactive,inactive,

Compound,EC50 (D(1A) dopamine receptor [1]) [nM],Emax (D(1A) dopamine receptor [2]) [%],EC50 (D(1A) dopamine receptor [3]) [nM],Emax (D(1A) dopamine receptor [5]),Activity (D(1A) dopamine receptor [6]),further results
Cc1cc(Oc2ccccn2)ccc1-c1c(C)ncc2nccn12,120,83,> 10000,,,
Cc1cc(Oc2nccc3[nH]ncc23)ccc1-c1c(C)ncc2nccn12,1.8,104,> 10000,,,
Cc1cc(-c2c(C)ncc3nccn23)ccc1Oc1nccc2occc12,610,62,,inactive,inactive,
FC(F)(F)c1cc(Oc2nccn3ccnc23)ccc1-c1cccc2nccn12,180,54,,inactive,inactive,
Cc1ncc2nccn2c1-c1ccc(Oc2nccc3occc23)cc1N,1.3,104,210,,,fold change (FC) (D(1A) dopamine receptor [4]): 2.7; Emax (D(1A) dopamine receptor [9]): 81%
Cc1c(Oc2nccc3occc23)ccc(-c2cccc3nccn23)c1C,110,30,,inactive,inactive,
Cc1cc(Oc2nccc3occc23)ccc1-c1cncc(C(N)=O)c1,1300,59,,inactive,inactive,
COc1ccc(-c2ccc(Oc3nccc4occc34)cc2C)c(C)n1,77,80,> 10000,,,
Cc1cc(Oc2nccc(O)c2C)ccc1-c1c(C)ncc2nccn12,160,34,,inactive,inactive,
Nc1cc(Oc2nccc3occc23)ccc1-c1cccc2nccn12,10,91,790,,,Cmax [10]: 100 µM; fold change (FC) (D(1A) dopamine receptor [4]): 1.7; Emax (D(1A) dopamine receptor [9]): 54%; Activity [11]: Non-Toxic; Cmax [12]: 100 µM; BPR [13]: 1.2 to 1.6
Cc1cc(Oc2ncccc2Br)ccc1-c1c(C)ncc2nccn12,> 10000,,,inactive,inactive,
Cc1cc(Oc2nccc3ccsc23)ccc1-c1c(C)ncc2nccn12,0.23,100,22,,,fold change (FC) (D(1A) dopamine receptor [4]): 1.9; Emax (D(1A) dopamine receptor [9]): 63%
Cc1cc(Oc2nccc3occc23)ccc1-c1nc(N)cnc1C,22,91,> 10000,,,
Cc1ncc2nccn2c1-c1ccc(Oc2nccc3occc23)c(C)c1C,55,54,,inactive,inactive,
Cc1cc(N(c2nccc3occc23)C2CCCC2)ccc1-c1c(C)ncc2nccn12,1100,68,> 10000,,,
Cc1cc(Oc2nccc3occc23)cc(C)c1-c1cccc2nccn12,,,,inactive,inactive,Activity (D(1A) dopamine receptor [7]): inactive; Emax (D(1A) dopamine receptor [8]): inactive
Cc1cc(Oc2nccc3occ(C4CC4)c23)ccc1-c1c(C)ncc2nccn12,62,67,,inactive,inactive,
Cc1cc(Oc2nccc3occc23)ccc1-c1c(C)nc2cnccn12,5.8,63,2600,,,fold change (FC) (D(1A) dopamine receptor [4]): 4.1; Emax (D(1A) dopamine receptor [9]): 89%
Fc1cc(-c2cccc3nccn23)cc(F)c1Oc1nccc2occc12,190,57,> 10000,,,
FC(F)(F)c1cc(Oc2cc(N3CCCCC3)ccn2)ccc1-c1cccc2nccn12,,,> 10000,,,Activity (D(1A) dopamine receptor [7]): inactive; Emax (D(1A) dopamine receptor [8]): inactive
CCOc1ncnc(C)c1-c1ccc(Oc2nccc3occc23)cc1C,12,67,> 10000,,,
Cc1cc(Oc2nccc3occc23)ccc1-c1cccc2nccn12,2.7,95,180,,,fold change (FC) (D(1A) dopamine receptor [4]): 1.3; Emax (D(1A) dopamine receptor [9]): 63%
